The source of these data is ChEMBL document CHEMBL2407057, “Structural variations on antitumour agents derived from bisacylimidoselenocarbamate. A proposal for structure-activity relationships based on the analysis of conformational behaviour” (Eur J Med Chem, 2013).

The nature of series [1]: Prodrug activation assessed as induction of NaBH4-induced DiMeDiSe release at 60 mM after 8 hrs by head space gas chromatography mass spectrometry analysis. Conditions: 60000 µM; call rule not given here. The method, boiled down:
(§1)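 Compounds dissolved at 60 mM in 5% DMSO/H2O and held at room temperature in sealed vials. Headspace sampled at 8, 16 and 24 h for HS-GC–MS on an HP-5MS column with helium carrier at 1 mL/min, 50:1 split, and EI at 70 eV. SCAN mode was used to set SIM for MeSeH (tR 1.5 min) and DiMeDiSe (tR 2.9 min). Read-out was peak area.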

A short description of series [2]: Prodrug activation assessed as induction of NaBH4-induced MeSeH release at 60 mM after 8 hrs by head space gas chromatography mass spectrometry analysis. Conditions: 60000 µM. The method, boiled down: as §1
Series [3] in a line: Prodrug activation assessed as induction of NaBH4-induced […] release at 60 mM after 16 hrs by head space gas chromatography mass spectrometry analysis. Conditions: 60000 µM. Summed up: as §1
Series [4] in a line: Prodrug activation assessed as induction of NaBH4-induced […] release at 60 mM after 24 hrs by head space gas chromatography mass spectrometry analysis. The following applies: 60000 µM. The method, boiled down: as §1
The test system of the next series is HT-29. Nature of the series: Cytotoxicity against human HT-29 cells after 72 hrs by MTT assay. It is filed as functional. The following applies: HT-29, 72 h; for GI50: read-out: pGI50 (converted).
For a further series, the system named is MCF7. Put plainly: Cytotoxicity against human MCF7 cells after 72 hrs by MTT assay. It is filed as functional. The following applies: MCF7, 72 h; for GI50: read-out: pGI50 (converted).

Bounds are passed on as bounds.

For the compound `C[Se]/C(=N\C(=O)c1ccco1)NC(=O)c1ccco1`, the Drug metabolism result in series [1], in series [2], in series [3] and in series [4] was “Active” throughout.
Turning to `C[Se]/C(=N\C(=O)c1cccs1)NC(=O)c1cccs1`, the Drug metabolism entry in series [1] is listed as “Active”; in series [2] it was “Not Active”; in series [3], “Active”; in series [4] it was “Active”.
Turning to `C[Se]/C(=N\C(=O)c1sccc1Cl)NC(=O)c1sccc1Cl`, the Drug metabolism result in series [1] and in series [2] was “Active” each time. In the series on HT-29, this compound returned a TGI of 38.8 µM.
Consider `C[Se]/C(=N\C(=O)c1csc([N+](=O)[O-])c1)NC(=O)c1csc([N+](=O)[O-])c1`, for which the Drug metabolism entry in series [1] is “Not Active”; in series [2] it was “Active”.
`C[Se]/C(=N\C(=O)c1ccno1)NC(=O)c1ccno1`: the Drug metabolism entry is recorded as “Active” in series [1] and “Not Active” in series [2].
Turning to `C[Se]/C(=N\C(=O)c1cc2ccccc2s1)NC(=O)c1cc2ccccc2s1`, the Drug metabolism result in series [1] and in series [2] was “Not Active” in each case. Moreover, the figures for the GI50 with MCF7 and in the series with HT-29 were 5070 nM and 5620 nM, respectively. Also, the TGI with HT-29 was determined as 40.1 µM.
Take `C[Se]/C(=N\C(=O)c1ccc2c(c1)OCO2)NC(=O)c1ccc2c(c1)OCO2`: the Drug metabolism result in series [1] and in series [2] was “Not Active” each time. The GI50 was 990 nM with MCF7 and 530 nM in the series with HT-29.
Regarding `C[Se]/C(=N\C(=O)c1cnc2ccccc2c1)NC(=O)c1cnc2ccccc2c1`, the Drug metabolism result is reported as “Not Active” in series [1], “Not Active” in series [2], “Active” in series [3] and “Active” in series [4]. Moreover, the GI50 is 660 nM with MCF7 and 200 nM with HT-29.
For `C[Se]/C(=N\C(=O)c1cc(-c2ccccc2)nc2ccccc12)NC(=O)c1cc(-c2ccccc2)nc2ccccc12`, the Drug metabolism result in series [1] and in series [2] was “Not Active” throughout. Besides, the GI50 is 490 nM with MCF7 and 460 nM in the series on HT-29. Further, in the series with HT-29, the TGI stood at 32.6 µM.
With `C[Se]/C(=N\C(=O)c1c2ccccc2nc2ccccc12)NC(=O)c1c2ccccc2nc2ccccc12`, the Drug metabolism result in series [1] was “Not Active”; in series [2], “Not Active”; in series [3], “Active”; in series [4] it was “Active”. Moreover, the values for the GI50 with MCF7 and in the series with HT-29 were 73900 nM and 7630 nM, respectively. The same compound displayed a TGI in the series on HT-29 of 64 µM.
Regarding `CC[C@@]1(O)C(=O)OCc2c1cc1n(c2=O)Cc2cc3ccccc3nc2-1` [CAMPTOTHECIN], the total growth inhibition concentration (TGI) with HT-29 was found to be 0.79 µM.
On the same count and under the same terms, then `COc1cccc2c1C(=O)c1c(O)c3c(c(O)c1C2=O)C[C@@](O)(C(=O)CO)C[C@@H]3O[C@H]1C[C@H](N)[C@H](O)[C@H](C)O1` [DOXORUBICIN], with 6.31 µM.
For the compound `CN(Cc1cnc2nc(N)nc(N)c2n1)c1ccc(C(=O)N[C@@H](CCC(=O)O)C(=O)O)cc1` [METHOTREXATE], the CC50 with MCF7 (read-out: LC50 (the source's name)) is over 100 µM.
With `CC(=O)O[C@H]1C(=O)[C@@]2(C)[C@H]([C@H](OC(=O)c3ccccc3)[C@]3(O)C[C@H](OC(=O)[C@H](O)[C@@H](NC(=O)c4ccccc4)c4ccccc4)C(C)=C1C3(C)C)[C@]1(OC(C)=O)CO[C@@H]1C[C@@H]2O` [PACLITAXEL], the TGI in the series on HT-29 amounted to 0.2 µM.
